ABHD4 inh = inhibits mouse alpha/beta hydrolase domain 4 | AID 720543 | purified mABHD4, FP-Rh probe fluorescence polarization | inhibition, % at 8.92 µM | Q8VD66 | 0.54% of 370,000 active;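 active = inhibition exceeding the mean over every tested compound plus 3 SD, cut at about 30% in these data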
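Assay system: mABHD4 protein; medium: HEPES pH 7.0, NaCl, Pluronic buffer; dosing: 8.92 µM, single dose; schedule: 45 min + 60 min at 25 °C; signal: FP readout, ex 525 nm / em 598 nm; read-out: normalized percent inhibition of probe labeling; repeats: single replicate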
PAFAH1B3 FP inh = inhibitors of human PAFAH1B3. recombinant PAFAH1B3, FP-rhodamine probe, fluorescence polarization. 0.28% of 340,000 active. Q15102. inhibition, % at 3.39 µM;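 active = inhibition above the screen-wide average of all tested compounds plus 3 SD, cut at about 25% in these data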
HTRA1 inhibitor = blocks human HTRA1 serine peptidase; 0.5% of 340,000 active; inhibition, % at 5.96 µM; recombinant HTRA1, FP-rhodamine activity-based probe, fluorescence polarization; Q92743; in the data active = inhibition above about 36%
Target sequence (Q92743 whole entry, looked up): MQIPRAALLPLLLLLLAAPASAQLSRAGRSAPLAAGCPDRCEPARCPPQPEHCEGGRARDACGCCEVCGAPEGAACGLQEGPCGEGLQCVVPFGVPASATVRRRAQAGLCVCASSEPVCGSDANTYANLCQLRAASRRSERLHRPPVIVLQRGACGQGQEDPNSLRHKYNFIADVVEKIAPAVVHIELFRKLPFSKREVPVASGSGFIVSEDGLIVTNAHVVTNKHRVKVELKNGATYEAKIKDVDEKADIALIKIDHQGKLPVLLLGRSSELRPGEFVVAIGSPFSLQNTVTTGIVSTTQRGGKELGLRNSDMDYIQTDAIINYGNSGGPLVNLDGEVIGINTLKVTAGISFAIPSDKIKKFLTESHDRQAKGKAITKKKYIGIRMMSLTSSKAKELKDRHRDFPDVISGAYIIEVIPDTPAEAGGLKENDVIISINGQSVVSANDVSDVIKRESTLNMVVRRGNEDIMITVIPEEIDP
PAFAH2 FP inh = PAFAH2 (human) inhibition | Q99487 | recombinant PAFAH2, FP-rhodamine activity probe, fluorescence polarization | inhibition, % at 3.39 µM | 0.99% of 340,000 active | AID 492956;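 active = inhibition above the mean over all tested compounds plus 3 SD, cut at about 30% in these data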;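 note: inhibitors block probe labeling of enzyme so polarization drops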
pPAFAH inh = inhibitors of human plasma PAF acetylhydrolase (pPAFAH); Q13093; recombinant pPAFAH, FP-rhodamine probe fluorescence polarization; inhibition, % at 3.39 µM; 1.5% of 330,000 active; AID 463082;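 active = inhibition above the mean inhibition across the screen plus 3 SD, cut at about 25% in these data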;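 note: inhibitors block binding of the rhodamine activity-based probe so polarization drops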
PAFAH1B2 FP inh = PAFAH1B2 (human) inhibition; recombinant PAFAH1B2, FP-rhodamine activity probe, fluorescence polarization; inhibition, % at 3.39 µM; AID 492953; P68402; 1.2% of 340,000 active;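 active = inhibition above the mean of all tested compounds plus 3 SD, cut at about 24% in these data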
pPAFAH confirm = confirmation of human plasma PAF acetylhydrolase (pPAFAH) inhibitors | 72% of 2,300 active | recombinant pPAFAH, FP-Rh probe fluorescence polarization | shares compounds with pPAFAH inh | AID 463230 | inhibition, % at 3.39 µM;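 active = mean inhibition of the triplicate above the hit cutoff set for the earlier primary screen, cut at about 25% in these data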
Hits are given with their value; - = inactive; . = no result given; ! = not confirmed by another sample. An excerpt weighted towards active compounds, which were near 2.8% of everything screened.

SMILES	ABHD4 inh	PAFAH1B3 FP inh	HTRA1 inhibitor	PAFAH2 FP inh	pPAFAH inh	PAFAH1B2 FP inh	pPAFAH confirm
O=C(O)c1cccc(N2C(=O)c3cc([N+](=O)[O-])cc4cc([N+](=O)[O-])cc(c34)C2=O)c1	-	34	-	-	45	-	-
COC(=O)[C@]12C[C@H](CC(=O)NCc3cccc(C(F)(F)F)c3)C(=O)N(CCc3ccc(OC)c(OC)c3)C1=C[C@H](C1CCCC1)O[C@@H]2C	-	.	.	.	.	.	.
Cc1ccc(/C=C2\SC(N3CCCC3)=NC2=O)cc1	-	.	.	.	-	.	.
CCN1C(=O)c2cccc3c(S(=O)(=O)Nc4ccncc4)ccc1c23	.	-	-	-	-	-	.
Oc1ccccc1C1Nc2cccc3cccc(c23)N1	-	-	-	-	-	-	.
CCCCOCCCNC(=O)C[C@H]1C[C@@]2(C(=O)OC)C(=C[C@H](C(C)C)O[C@@H]2C2CC2)N(Cc2ccc3c(c2)OCO3)C1=O	-	.	.	.	.	.	.
CCCCc1ccc(NC(=O)CSCc2cc(=O)[nH][nH]2)cc1	-	-	-	-	36	-	-
Cc1cccc(S(=O)(=O)Nc2ccc(-c3cn4ccccc4n3)cc2)c1	-	-	-	-	35	-	-
CCOc1ccc(-n2c(C)cc(/C=N/Nc3nc(C)cc(=O)[nH]3)c2C)cc1	-	-	-	-	43	-	85
COc1ccc(Cl)cc1C(=O)NNC(=O)c1[nH]c(C)c(C(C)=O)c1C	-	-	-	-	54	-	-
CCCCCCCCCCCCN1[C@@H](CC(=O)O)c2cc(C(F)(F)F)ccc2S1(=O)=O	-	-	-	-	44	-	41
CN(c1ccc(OCC(=O)NC2CCC(O)CC2)cc1)S(=O)(=O)c1ccc(Cl)cc1 (configuration not stated)	-	-	-	-	37	-	-
Cc1cc(C(C#N)c2ccc(Cl)cc2)c(Cl)cc1NC(=O)c1cc(I)cc(I)c1O (configuration not stated)	-	-	-	-	47	-	41
COc1cccc(-c2cc(CNC(=O)[C@H]3O[C@@H](n4cnc(C(N)=O)n4)[C@H](O)[C@@H]3O)no2)c1	-	.	.	.	.	.	.
O=C(COC(=O)c1ccc2c(c1Cl)C(=O)c1ccccc1C2=O)NC1CC1	-	-	-	34	54	-	44
COc1ccc(CNC(=O)CN2C(=O)NC3(CCCCCC3)C2=O)cc1	-	-	-	-	61	-	-
O=C(Nc1ccccc1)c1ccc(Nc2c([N+](=O)[O-])cc([N+](=O)[O-])c3ccccc23)cc1	-	-	-	-	-	-	.
N#CCc1nn2c3c(cnc2c1C#N)C(=O)CCC3	-	-	-	-	53	-	-
CCCCNC(=O)C[C@H]1C[C@@]2(C(=O)OC)C(=C[C@H](C(C)(C)C)O[C@@H]2C)N(Cc2ccco2)C1=O	-	.	.	.	.	.	.
CCCC(=O)N1CCC[C@]2(CC[C@@H](CCC#N)O2)C1	-	.	.	.	.	.	.
Cc1cc(C)nc(N/N=C/C2=C(N3CCOCC3)C(=C/c3ccccc3)/CC2)n1	-	-	-	-	65	-	82
Oc1ccc(Br)cc1/C=N/n1c(-c2ccccc2)n[nH]c1=S	-	-	-	-	-	-	.
Cc1occc1C(=O)N/N=C/C1=C(N2CCOCC2)C(=C\c2ccc(Cl)cc2)/CC1	-	-	-	-	-	-	.
COc1ccc(NC(=O)Cc2ccsc2)c(OC)c1	-	-	-	-	-	-	.
CC(=O)Oc1ccc2c(c1)Oc1cc(OC(C)=O)ccc1C21OC(=O)c2ccccc21	.	129	124	124	99	110	90
SMILES	ABHD4 inh	PAFAH1B3 FP inh	HTRA1 inhibitor	PAFAH2 FP inh	pPAFAH inh	PAFAH1B2 FP inh	pPAFAH confirm
CN(C)c1ccc(C(=O)OCC(=O)NCCC2=CCCCC2)cc1	-	-	-	80	38	-	-
NCC(O)COCCC12CC3CC(CC(C3)C1)C2 (configuration not stated)	-	-	-	-	-	-	.
CC1=NN(c2ccccc2)C(=O)/C1=C/c1c(O)n(-c2ccc(F)c(Cl)c2)[nH]c1=O	.	.	.	.	75	.	47
CCOc1ccc2nc3cc(NCc4ccc(OC)cc4)ccc3c(N)c2c1	.	-	-	-	38	-	-
OCc1nc2ccccc2n1CCCCOc1ccccc1	-	-	-	-	-	-	.
O=C(Nc1cccc(C(F)(F)F)c1)c1ccc2nc(-c3ccco3)c(-c3ccco3)nc2c1	-	29	67	31	70	-	77
Cc1oc2c(c1C(=O)c1ccccc1)C(=O)C(=O)c1ccccc1-2	-	-	-	34	36	-	25
C[C@@H]1COc2cc(Br)ccc2S(=O)(=O)N1Cc1cn(Cc2ccc(F)cc2)nn1	-	.	.	.	.	.	.
COc1ccc(C2CCC3(CCC(=O)N3CCOC(=O)NCc3ccc(Cl)cc3)CC2)cc1 (configuration not stated)	-	.	.	.	.	.	.
O=C1CCCC2=C1C(c1ccco1)Nc1ccc3ccccc3c12 (configuration not stated)	-	-	-	-	40	-	29
COc1ccc(CCNC(=O)c2ccc3nc(-c4ccco4)c(-c4ccco4)nc3c2)cc1OC	.	-	-	-	44	-	-
Cc1ccc(-c2nnc3n2N=C(c2ccc4ccccc4c2)CS3)cc1	-	.	.	.	.	.	.
O=C(O)c1cc(-c2ccco2)nc2ccc(Br)cc12	-	-	-	45!	63!	-	-
O=c1oc2c(CN3CCCCC3)c(O)ccc2c2c1CCCC2	-	-	-	-	38	-	-
Cc1ccc(C(=O)Nc2scc(-c3ccccc3)c2C(=O)O)cc1	-	-	-	-	-	-	.
Clc1ccc(OCCOc2ccc(Br)nc2Br)c(Cl)c1	-	.	.	.	.	.	.
Cn1cccc1/C=N/N1CCN(Cc2cccc3ccccc23)CC1	-	-	-	-	46	-	-
O=C(COC(=O)c1ccc2c(c1Cl)C(=O)c1ccccc1C2=O)NC1CCCCC1	-	-	-	44	53	-	50
Cc1cc(=O)[nH]c(N/N=C/C2=C(N3CCOCC3)C(=C\c3ccc(Cl)cc3)/CC2)n1	-	-	-	-	54	-	47
COC(=O)C1CCN(C(=O)c2cc(-c3ccco3)nc3ccccc23)CC1	-	-	-	-	45	-	-
CCCCCCCCCCCCN1[C@@H](CC(=O)O)c2cc(F)ccc2S1(=O)=O	-	-	-	-	48	31	34
CCOC(=O)[C@]12CCCC3=C1N(CCC3)C(=O)[C@@H](CC(=O)N1CCN(C(=O)c3ccco3)CC1)C2	-	.	.	.	.	.	.
COc1ccc(C2C(C(=O)N3CCN(c4ccccc4Cl)CC3)CC(=O)N2c2ccc(OC)cc2)cc1 (configuration not stated)	-	.	.	.	.	.	.
COc1ccc2cnnc(SCC(=O)Nc3ccccc3)c2c1OC	-	-	-	-	-	-	.
CN(C)C(CNC(=O)c1cc(-c2ccco2)nc2ccccc12)c1ccccc1 (configuration not stated)	-	-	-	-	61	-	-
